{"source": "paper PMC4134960", "about": "(Pharmacological research : the official journal of the …, 2014)", "key": {"[1]": {"target": "T1, Abcg2 (Mus musculus, UniProt Q7TMS5)", "T1 sequence (Q7TMS5 1-657)": "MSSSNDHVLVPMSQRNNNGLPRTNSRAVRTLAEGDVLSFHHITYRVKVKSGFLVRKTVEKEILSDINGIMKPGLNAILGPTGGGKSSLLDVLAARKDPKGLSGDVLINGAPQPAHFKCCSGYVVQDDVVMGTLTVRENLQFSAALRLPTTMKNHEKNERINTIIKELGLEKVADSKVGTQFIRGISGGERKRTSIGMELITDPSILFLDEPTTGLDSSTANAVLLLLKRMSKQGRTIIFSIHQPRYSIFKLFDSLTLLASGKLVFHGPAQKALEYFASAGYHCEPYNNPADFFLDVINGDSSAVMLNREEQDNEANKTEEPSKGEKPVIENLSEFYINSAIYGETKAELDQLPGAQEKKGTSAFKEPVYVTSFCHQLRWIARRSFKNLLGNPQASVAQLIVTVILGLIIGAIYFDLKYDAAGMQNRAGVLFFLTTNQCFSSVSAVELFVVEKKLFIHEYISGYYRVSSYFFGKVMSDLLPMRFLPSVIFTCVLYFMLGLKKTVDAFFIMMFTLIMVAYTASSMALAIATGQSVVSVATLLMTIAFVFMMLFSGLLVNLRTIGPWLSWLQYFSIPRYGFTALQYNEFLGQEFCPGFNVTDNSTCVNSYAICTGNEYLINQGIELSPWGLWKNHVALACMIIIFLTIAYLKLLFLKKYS", "test": "Transepithelial transport in monolayers of MDCKII cells over-expressing Abcg2", "assay_type": "in vitro ADME, murine", "conditions": "mouse, Ratio BA/AB (relative transport ratio), MDCKII over-expressing Abcg2, after 4h, 5 μM (compound 8: 1 μM)"}, "[2]": {"target": "T2, murine Abcg2 (Mus musculus, UniProt Q7TMS5)", "T2 sequence (Q7TMS5 1-657)": "T1 sequence (Q7TMS5 1-657)", "test": "Transepithelial transport in monolayers of MDCKII cells over-expressing Abcg2", "assay_type": "in vitro ADME", "conditions": "MDCKII over-expressing Abcg2, after 4h, 5 μM (compound 8: 1 μM)"}, "[3]": {"target": "T3, FAAH (Mus musculus, UniProt O08914)", "T3 sequence (O08914 1-579)": "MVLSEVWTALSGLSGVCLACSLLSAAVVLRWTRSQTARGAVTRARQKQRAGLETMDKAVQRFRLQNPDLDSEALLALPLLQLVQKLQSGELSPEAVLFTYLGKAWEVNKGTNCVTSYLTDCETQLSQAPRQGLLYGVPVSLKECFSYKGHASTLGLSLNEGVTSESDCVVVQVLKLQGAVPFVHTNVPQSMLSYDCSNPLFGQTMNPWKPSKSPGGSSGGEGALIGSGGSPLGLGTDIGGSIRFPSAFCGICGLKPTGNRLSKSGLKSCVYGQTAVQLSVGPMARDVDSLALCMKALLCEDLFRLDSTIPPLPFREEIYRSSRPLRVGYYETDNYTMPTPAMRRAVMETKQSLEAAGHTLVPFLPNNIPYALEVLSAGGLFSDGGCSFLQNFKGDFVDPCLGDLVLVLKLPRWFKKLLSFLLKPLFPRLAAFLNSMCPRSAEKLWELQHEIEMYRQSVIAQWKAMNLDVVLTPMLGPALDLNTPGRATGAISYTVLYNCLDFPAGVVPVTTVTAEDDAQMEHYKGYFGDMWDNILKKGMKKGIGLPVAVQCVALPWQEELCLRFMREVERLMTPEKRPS", "assay_type": "in vivo, mice", "summary_of_the_method": "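Dosing was i.p. in saline/PEG400/Tween-80 (18:1:1), with kill at 1 h. Brain S1 fraction (1000 × g; 50 μg protein by BCA) was incubated 30 min at 37°C in 50 mM Tris-HCl pH 7.5 with 0.05% fatty acid-free BSA, 10 μM anandamide and [ethanolamine-3H]anandamide (10,000 cpm). The reaction was stopped with chloroform/methanol (1:1), and aqueous-phase radioactivity counted by scintillation. n = 3–4, mean ± SEM, ANOVA with Dunnett's test vs vehicle.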"}, "[4]": {"test": "Brain-to-plasma ratio of URB937 in wild-type and transporter knockout mice", "assay_type": "in vivo", "conditions": "5 mg/kg i.p., 1 h", "summary_of_the_method": "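Male 9-week FVB wild-type, Mdr1a/b−/−, Bcrp−/− and Mdr1a/b−/−-Bcrp−/− mice received the test compound i.p. in saline/PEG400/Tween-80 (18:1:1, v/v/v) at 10 mL/kg and were killed 1 h later. Plasma came from cardiac blood spun at 2000 × g for 20 min. Brain was homogenized in 50 mM Tris-HCl pH 7.5/0.32 M sucrose, spun at 1000 × g for 10 min at 4°C, and extracted with methanol/chloroform. Read-out by LC/MS on C18 (m/z 377). n = 3–4, mean ± SEM.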"}, "[5]": {"conditions": "cited from earlier work"}, "[6]": {"target": "T3, FAAH", "conditions": "cited from earlier work"}, "[7]": {"test": "Transepithelial transport in monolayers of wild-type MDCKII cells", "conditions": "dog, MDCK, Ratio BA/AB (relative transport ratio), after 4h, 5 μM (compound 8: 1 μM)"}, "[8]": {"test_system": "wild-type MDCKII cells", "test": "Transepithelial transport in monolayers of wild-type MDCKII cells", "conditions": "after 4h, 5 μM (compound 8: 1 μM)"}, "[9]": {"target": "human ABCB1 (Homo sapiens, UniProt P08183)", "sequence (P08183 whole entry)": "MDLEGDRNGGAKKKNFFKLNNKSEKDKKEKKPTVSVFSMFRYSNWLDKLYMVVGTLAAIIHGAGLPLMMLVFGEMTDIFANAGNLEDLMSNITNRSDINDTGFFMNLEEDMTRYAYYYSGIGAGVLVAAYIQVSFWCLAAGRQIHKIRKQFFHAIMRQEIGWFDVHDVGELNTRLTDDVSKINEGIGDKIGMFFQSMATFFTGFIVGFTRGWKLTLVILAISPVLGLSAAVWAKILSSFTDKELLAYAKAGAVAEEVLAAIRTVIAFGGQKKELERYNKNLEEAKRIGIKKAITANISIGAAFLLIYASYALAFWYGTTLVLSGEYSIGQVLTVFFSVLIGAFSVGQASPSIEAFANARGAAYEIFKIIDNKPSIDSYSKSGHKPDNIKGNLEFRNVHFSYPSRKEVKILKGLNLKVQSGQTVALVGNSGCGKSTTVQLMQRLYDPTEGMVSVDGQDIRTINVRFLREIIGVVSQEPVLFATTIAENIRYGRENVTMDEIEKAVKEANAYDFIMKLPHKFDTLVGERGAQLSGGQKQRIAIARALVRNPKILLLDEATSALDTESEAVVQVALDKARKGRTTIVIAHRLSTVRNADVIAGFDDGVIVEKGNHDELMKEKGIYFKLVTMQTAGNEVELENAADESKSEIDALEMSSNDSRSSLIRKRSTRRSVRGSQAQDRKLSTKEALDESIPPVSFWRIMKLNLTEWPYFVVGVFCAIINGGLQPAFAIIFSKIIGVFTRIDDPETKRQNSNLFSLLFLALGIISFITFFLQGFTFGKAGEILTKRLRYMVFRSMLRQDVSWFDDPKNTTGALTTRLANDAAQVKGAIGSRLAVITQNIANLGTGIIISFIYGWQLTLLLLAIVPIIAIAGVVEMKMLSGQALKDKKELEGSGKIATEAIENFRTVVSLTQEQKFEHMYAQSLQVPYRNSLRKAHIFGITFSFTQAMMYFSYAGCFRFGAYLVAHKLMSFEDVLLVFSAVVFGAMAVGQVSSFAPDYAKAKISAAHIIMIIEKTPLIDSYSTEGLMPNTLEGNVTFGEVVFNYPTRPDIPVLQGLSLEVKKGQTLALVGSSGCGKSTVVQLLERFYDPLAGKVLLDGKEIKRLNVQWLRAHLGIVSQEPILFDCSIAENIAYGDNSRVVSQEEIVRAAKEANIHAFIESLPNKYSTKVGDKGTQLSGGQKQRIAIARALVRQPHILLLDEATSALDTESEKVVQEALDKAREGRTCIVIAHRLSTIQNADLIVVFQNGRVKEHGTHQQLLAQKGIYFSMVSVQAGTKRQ", "test": "Transepithelial transport in monolayers of MDCKII cells over-expressing ABCB1", "conditions": "MDCKII over-expressing ABCB1, after 4h, 5 μM (compound 8: 1 μM)"}}, "note": "Read-outs that look alike come from different tables or passages of the source.", "data": [{"compound": "NC(=O)c1cccc(-c2cc(OC(=O)NC3CCCCC3)ccc2O)c1", "note": "[URB937, cyclohexylcarbamic acid 3′-carbamoyl-6-hydroxybiphenyl-3-yl ester]", "values": [{"measurement": "efflux ratio at 4 h", "setting": "[1]", "value": "≥ 10"}, {"measurement": "A to B transport (percentage of drug appearing in the opposite compartment)", "setting": "[2]", "value": "1.68 ± 0.12", "unit": "%"}, {"measurement": "B to A transport (percentage of drug appearing in the opposite compartment)", "setting": "[2]", "value": "25.9 ± 1.44", "unit": "%"}, {"measurement": "Effect on brain FAAH activity (in words)", "setting": "[3]; Mdr1a/b−/−-Bcrp−/− mice, 5 mg/kg i.p.", "value": "drastically inhibited"}, {"measurement": "inhibition at 5 mg/kg", "setting": "[3]; mouse, ip, read-out: Inhibition of brain FAAH", "value": 26, "unit": "%"}, {"measurement": "Effect on brain FAAH activity (in words)", "setting": "[3]; wild-type mice, 5 mg/kg i.p.", "value": "did not affect FAAH activity"}, {"measurement": "Effect on liver FAAH activity (in words)", "setting": "[3]; wild-type mice, 5 mg/kg i.p.", "value": "completely blocked FAAH activity"}, {"measurement": "Brain-to-plasma ratio (in words)", "setting": "[4]; Abcb1-deficient (Mdr1a/b−/−) mice", "value": "not significantly different from controls"}, {"measurement": "Brain-to-plasma ratio (in words)", "setting": "[4]; Mdr1a/b−/−-Bcrp−/− mice", "value": "significantly increased"}, {"measurement": "PSA value", "setting": "[5]", "value": "≥ 80", "unit": "Å"}, {"measurement": "Brain ID50 relative to dose needed to inhibit FAAH in liver", "setting": "[6]; brain vs liver", "value": 400, "unit": "times"}, {"measurement": "Brain FAAH activity median effective dose (ID50)", "setting": "[6]; brain", "value": 40, "unit": "mg/kg"}, {"measurement": "Brain ID50", "setting": "[6]; inhibition of brain FAAH activity after systemic administration in mice, ref Moreno-Sanz et al., 2013", "value": 40, "unit": "mg/kg"}, {"measurement": "Liver FAAH activity ID50", "setting": "[6]; peripheral organs such as the liver", "value": 0.1, "unit": "mg/kg"}, {"measurement": "efflux ratio at 4 h", "setting": "[7]", "value": "≥ 2"}, {"measurement": "A to B transport (percentage of drug appearing in the opposite compartment)", "setting": "[8]", "value": "17.78 ± 2.12", "unit": "%"}, {"measurement": "B to A transport (percentage of drug appearing in the opposite compartment)", "setting": "[8]", "value": "44.3 ± 5.35", "unit": "%"}, {"measurement": "A to B transport (percentage of drug appearing in the opposite compartment)", "setting": "[9]", "value": "5.89 ± 1.33", "unit": "%"}, {"measurement": "B to A transport (percentage of drug appearing in the opposite compartment)", "setting": "[9]", "value": "50.2 ± 4.02", "unit": "%"}]}]}
